System: Rattus norvegicus
Test: Antiallergic activity in iv dosed Sprague-Dawley rat assessed as inhibition of egg albumin-induced passive cutaneous anaphylaxis
Assay type: functional
Details: for ED50: Rattus norvegicus, Sprague-Dawley, iv
How it was run: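 Rat passive cutaneous anaphylaxis; drug given iv as its tris(hydroxymethyl)aminomethane (THAM) salt solution at the moment of antigen challenge. Percent inhibition of the PCA reaction measured at three or more trial doses; ED50 = dose giving 50% inhibition of the anaphylactic reaction.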

SMILES	Activity_index	ED50 [µmol/kg]
Nc1ccc2nc(C(=O)O)cc(O)c2c1	9.9	48.3
COc1ccc2nc(C(=O)O)cc(O)c2c1	9.4	82.2
O=C(O)C(=O)Nc1ccccc1	8.3	245
N#Cc1ccc(NC(=O)C(=O)O)cc1	10.1	40.5
N#Cc1ccccc1NC(=O)C(=O)O	11.5	10.1
N#Cc1cccc(NC(=O)C(=O)O)c1	12.6	3.38
N#Cc1cc(NC(=O)C(=O)O)ccc1Cl	13.1	2.06
N#Cc1ccc(Cl)c(NC(=O)C(=O)O)c1	13.3	1.74
N#Cc1cc(C#N)cc(NC(=O)C(=O)O)c1	14	0.84
Nc1ccc2oc(C(=O)O)cc(=O)c2c1	10	43.5
O=C(O)c1cc(=O)c2cc([N+](=O)[O-])ccc2o1	11.9	6.48
O=C(O)c1cc(=O)c2c(OCC(O)COc3cccc4oc(C(=O)O)cc(=O)c34)cccc2o1 [CROMOLYN SODIUM]		6.1
O=C(O)c1cc(=O)c2ccccc2[nH]1 [TRANSTORINE]	10.1	42.4
O=C(O)c1cc(O)c2cccc(O)c2n1 [XANTHURENATE]	9.1	114

— ChEMBL document CHEMBL3244080, “Structure-activity correlations for a series of antiallergy agents. Oxanilic, quinaldic, and benzopyran-2-carboxylic acids” (1978)
